Experimental data published in ChEMBL document CHEMBL2150921, “Synthesis, structure-activity relationships, and docking studies of N-phenylarylformamide derivatives (PAFAs) as non-nucleoside HIV reverse transcriptase inhibitors” (Eur J Med Chem, 2012).

Experiments:
C8166 = experiment: Cytotoxicity against human C8166 cells assessed as decrease in cell viability by MTT assay; format: functional
In short: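 Uninfected C8166 cells exposed to compound; viability read by MTT colorimetric assay at A570/630. CC50, the concentration reducing viable cells by 50%, taken from dose-response curve. Mean of at least two separate experiments.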

[1] = tested on: Human immunodeficiency virus 1; experiment: Antiviral activity against wild type HIV1 3B infected in human C8166 cells assessed as protection against virus-induced cytopathic effect after 3 days by syncytium reduction assay; format: functional, organism-based; conditions: Human immunodeficiency virus 1, 3B, C8166, 72 h
In short: (§1)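 C8166 cells (4 × 10⁵/mL) infected at MOI 0.06 in presence of graded compound concentrations; AZT and GW678248 as drug controls. After 3 days culture, syncytia (multinucleated giant cells) counted under inverted microscope; EC50 taken as concentration blocking 50% syncytium formation. Mean of at least two separate experiments.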

[2] = tested on: Human immunodeficiency virus 1; experiment: Antiviral activity against HIV1 A17 harbouring RT K103N/Y181C mutant infected in human C8166 cells assessed as protection against virus-induced cytopathic effect after 3 days by syncytium reduction assay; format: functional, organism-based; conditions: Human immunodeficiency virus 1, A17, C8166, 72 h
In short: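 C8166 cells (4 × 10⁵/mL) infected at M.O.I 0.06 in the presence of various compound concentrations; cultured 3 days, syncytia (multinucleated giant cells) scored under inverted microscope; EC50 = concentration blocking syncytia formation by 50%. AZT and GW678248 as drug controls. Mean of at least two separate experiments.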

[3] = Therapeutic index, ratio of CC50 for human C8166 cells to EC50 for HIV1 A17 harbouring RT K103N/Y181C mutant infected in human C8166 cells; format: cell-based; conditions: read-out: Ratio CC50/EC50
In short: (§2)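 CC50 from MTT assay on uninfected C8166 cells (A570/630, dose-response curve, 50% viable cell reduction) divided by EC50 from 3-day syncytium reduction assay in C8166 cells (4 × 10⁵/mL) infected at M.O.I 0.06; syncytia scored microscopically. Values are means of at least two separate experiments.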

[4] = target: Human immunodeficiency virus type 1 reverse transcriptase (Human immunodeficiency virus 1, UniProt Q72547); experiment: Inhibition of wild type HIV1 reverse transcriptase activity using poly (rA)/oligo (dT)15 homopolymer template after 1 hr by ELISA
In short: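 Wild-type RT; oligo(dT) immobilized on plates, poly(rA) template, biotin-11-dUTP incorporation. Reaction: 50 mM Tris-HCl pH 8.3, 3 mM MgCl2, 75 mM KCl, 5 mM DTT, 0.13 mg/mL BSA, […]; 37 °C, 1 h. Detection by streptavidin-alkaline phosphatase and PNPP (30 min, 37 °C), stopped with 0.5 M NaOH.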

[5] = tested on: Human immunodeficiency virus 2; experiment: Antiviral activity against HIV2 ROD infected in human C8166 cells assessed as protection against virus-induced cytopathic effect after 3 days by syncytium reduction assay; format: functional, organism-based; conditions: Human immunodeficiency virus 2, ISOLATE ROD, C8166, 72 h; in short: as §1
[6] = Therapeutic index, ratio of CC50 for human C8166 cells to EC50 for wild type HIV1 3B infected in human C8166 cells; format: cell-based; conditions: C8166 cells infected with wild type HIV1 3B, read-out: Ratio CC50/EC50; in short: as §2

| Structure (SMILES) | CC50 (C8166) [µM] | EC50 [1] [µM] | EC50 [2] [µM] | selectivity ratio [3] | IC50 [4] [µM] | EC50 [5] [µM] | selectivity ratio [6] |
| --- | --- | --- | --- | --- | --- | --- | --- |
| Cc1cc(S(N)(=O)=O)ccc1NC(=O)COc1ccc(Cl)cc1C(=O)c1cc(Cl)cc(C#N)c1 | > 387 | 0.000103 | 0.00028 | > 1.37e+06 | 0.00269 | – | – |
| Cc1cc(S(N)(=O)=O)ccc1NC(=O)COc1ccc(Cl)cc1NC(=O)c1cccc(Cl)c1 | 59.7 | 0.00319 | 1.49 | 39.9 | – | 52.5 | 18700 |
| Cc1cc(S(N)(=O)=O)ccc1NC(=O)COc1ccc(Cl)cc1NC(=O)c1ccccc1 | 207 | 0.00367 | 1.59 | 130 | – | 72.1 | 56500 |
| Cc1cc(S(N)(=O)=O)ccc1NC(=O)COc1ccc(Cl)cc1NC(=O)c1ccccc1C | 67.3 | 0.0179 | 2.29 | 29.4 | – | 55.5 | 3750 |
| Cc1cccc(C(=O)Nc2cc(Cl)ccc2OCC(=O)Nc2ccc(S(N)(=O)=O)cc2C)c1 | 52.9 | 0.00146 | 0.46 | 115 | – | 29.6 | 36200 |
| Cc1ccc(C(=O)Nc2cc(Cl)ccc2OCC(=O)Nc2ccc(S(N)(=O)=O)cc2C)cc1 | 54.2 | 0.0051 | 0.93 | 58.2 | – | 57.3 | 10600 |
| Cc1cc(S(N)(=O)=O)ccc1NC(=O)COc1ccc(Cl)cc1NC(=O)c1cccc(F)c1 | 243 | 0.00353 | 1.02 | 239 | – | 186 | 68800 |
| Cc1cc(S(N)(=O)=O)ccc1NC(=O)COc1ccc(Cl)cc1NC(=O)c1ccccc1[N+](=O)[O-] | 54.8 | 0.0003 | 0.29 | 188 | – | 11.8 | 185000 |
| Cc1cc(S(N)(=O)=O)ccc1NC(=O)COc1ccc(Cl)cc1NC(=O)c1cccc([N+](=O)[O-])c1 | 58.8 | 0.00066 | 0.46 | 128 | – | 36.1 | 89400 |
| Cc1cc(S(N)(=O)=O)ccc1NC(=O)COc1ccc(Cl)cc1NC(=O)c1cccc(C(F)(F)F)c1 | 124 | 1.51 | 52.9 | 2.34 | – | 81.3 | 82 |
| COc1ccc(C(=O)Nc2cc(Cl)ccc2OCC(=O)Nc2ccc(S(N)(=O)=O)cc2C)cc1 | 69.5 | 0.204 | 18.1 | 3.85 | – | 58.8 | 340 |
| Cc1ccc(C(=O)Nc2cc(Cl)ccc2OCC(=O)Nc2ccc(S(N)(=O)=O)cc2C)c(C)c1 | 47.6 | 0.00056 | 0.09 | 543 | – | 41.4 | 85300 |
| Cc1ccc(C)c(C(=O)Nc2cc(Cl)ccc2OCC(=O)Nc2ccc(S(N)(=O)=O)cc2C)c1 | 79.7 | 0.00037 | 0.14 | 560 | – | 27.7 | 213000 |
| Cc1ccc(C(=O)Nc2cc(Cl)ccc2OCC(=O)Nc2ccc(S(N)(=O)=O)cc2C)cc1C | 84.1 | 0.00032 | 0.1 | 836 | 0.00114 | 4.37 | 261000 |
| Cc1cc(C)cc(C(=O)Nc2cc(Cl)ccc2OCC(=O)Nc2ccc(S(N)(=O)=O)cc2C)c1 | 36.5 | 0.00116 | 0.33 | 110 | – | 25.9 | 31300 |
| Cc1cc(S(N)(=O)=O)ccc1NC(=O)COc1ccc(Cl)cc1NC(=O)c1ccc(Cl)cc1Cl | 61.1 | 0.00297 | 0.33 | 187 | – | 14.4 | 20600 |
| Cc1cc(S(N)(=O)=O)ccc1NC(=O)COc1ccc(Cl)cc1NC(=O)c1cc(Cl)ccc1Cl | 42.1 | 0.00234 | 0.42 | 100 | – | 21.6 | 18000 |
| Cc1cc(S(N)(=O)=O)ccc1NC(=O)COc1ccc(Cl)cc1NC(=O)c1ccc(Cl)c(Cl)c1 | 158 | 0.0514 | 1.14 | 138 | – | 55.5 | 3060 |
| Cc1cc(S(N)(=O)=O)ccc1NC(=O)COc1ccc(Cl)cc1NC(=O)c1cc(Cl)cc(Cl)c1 | 72.4 | 0.00027 | 0.27 | 268 | – | 18 | 271000 |
| Cc1cc(S(N)(=O)=O)ccc1NC(=O)COc1ccc(Cl)cc1NC(=O)c1cc(Cl)cc(Br)c1 | 114 | 3.09 | 27.8 | 4.11 | – | 61.5 | 37 |
| Cc1cc(S(N)(=O)=O)ccc1NC(=O)COc1ccc(Cl)cc1NC(=O)c1cc(Br)cc(Br)c1 | 89.7 | 0.0459 | 1.39 | 64.7 | – | 56.5 | 1950 |
| Cc1cc(S(N)(=O)=O)ccc1NC(=O)COc1ccc(Cl)cc1NC(=O)c1cc(Cl)cc(C#N)c1 | 131 | 0.00096 | 0.29 | 454 | 0.00205 | 23.2 | 136000 |
| Cc1cc(S(N)(=O)=O)ccc1NC(=O)COc1ccc(Cl)cc1NC(=O)/C=C/c1ccccc1 | 163 | 95.4 | 154 | 1.06 | – | 77.5 | 2 |
| Cc1cc(S(N)(=O)=O)ccc1NC(=O)COc1ccc(Cl)cc1NC(=O)Cc1c(Cl)cccc1Cl | > 359 | 249 | 241 | > 1.49 | – | 160 | > 2 |
| Cc1cc(S(N)(=O)=O)ccc1NC(=O)COc1ccc(Cl)cc1NC(=O)c1cccc2ccccc12 | > 382 | 0.109 | 21.5 | > 17.7 | – | 97.7 | > 3500 |
| Cc1cc(S(N)(=O)=O)ccc1NC(=O)COc1ccc(Cl)cc1NC(=O)c1ccc2ccccc2c1 | 37.6 | 0.101 | 8.91 | 4.22 | – | 31.6 | 373 |
| Cc1cn([C@H]2C[C@H](N=[N+]=[N-])[C@@H](CO)O2)c(=O)[nH]c1=O [ZIDOVUDINE] | 4910 | – | – | 216000 | – | – | 422000 |
